RGS4 inh: RGS4 inhibitors, primary screen, cell-based, HEK293 M3R inducible RGS4, calcium flux; B-score at 10 µM; Regulator of G-protein signaling 4 (Homo sapiens), P49798; Fluo-4 calcium flux; active compounds read high; triggered by carbachol at its EC20; actives 0.45% (n = 310,000);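 active means B-score, a plate-corrected calcium signal, over three deviations above library mean, with baseline fluorescence within five deviations of library mean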;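 further: RGS4 expression induced by doxycycline in cells with stable M3 receptor; B-score is computed from the integrated fluorescence ratio over baseline after carbachol; higher B-score means a larger calcium signal and so more RGS4 inhibition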
Target sequence (P49798 whole entry, looked up): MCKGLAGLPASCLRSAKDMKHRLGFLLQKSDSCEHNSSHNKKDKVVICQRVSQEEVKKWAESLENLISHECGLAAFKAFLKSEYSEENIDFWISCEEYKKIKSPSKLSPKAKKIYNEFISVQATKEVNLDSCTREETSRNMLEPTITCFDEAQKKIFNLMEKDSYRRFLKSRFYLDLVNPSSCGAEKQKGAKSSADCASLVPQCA
MrgX1 allo act: positive allosteric modulators of MrgX1, primary screen, HEK293 cells, Fluo-4 calcium flux. FDSS; active compounds read high. B-score at 10 µM. actives 0.63% (n = 310,000);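 active means plate-corrected calcium response at least 3 library SD above typical, normal starting fluorescence, not activating the receptor alone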;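 further: compound read alongside a low EC10 to EC30 dose of BAM8-22 agonist; peak minus trough fluorescence over baseline measured at the second addition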
Target sequence (Q96LB2 whole entry, looked up): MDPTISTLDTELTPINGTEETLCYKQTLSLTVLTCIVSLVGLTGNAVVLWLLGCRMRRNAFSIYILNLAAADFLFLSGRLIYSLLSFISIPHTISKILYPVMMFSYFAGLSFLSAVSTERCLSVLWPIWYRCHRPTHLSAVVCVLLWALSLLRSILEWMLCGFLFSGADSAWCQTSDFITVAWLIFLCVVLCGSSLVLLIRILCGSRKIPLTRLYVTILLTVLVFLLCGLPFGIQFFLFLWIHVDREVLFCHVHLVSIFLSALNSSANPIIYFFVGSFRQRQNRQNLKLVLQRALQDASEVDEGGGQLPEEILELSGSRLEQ
RGS4 act: RGS4 potentiators or activators, primary screen, cell-based, HEK293 M3R inducible RGS4, calcium flux | carbachol calcium flux Fluo4; active compounds read low | B-score at 10 µM | actives 0.92% (n = 310,000);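 active means B-score of the integrated calcium signal more than 4 SD below the library mean, with starting fluorescence not abnormally high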;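 further: negative B-score means reduced calcium response which marks RGS4 activation or potentiation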
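Assay system: Inducible-RGS4 HEK293 cells carrying M3 receptor | Schedule: Compound preincubation 20 min at room temperature before agonist | Signal: Kinetic calcium fluorescence imaging with Fluo4-AM dye, 2 µM | Read-out basis: B score from integrated fluorescence ratio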
MrgX1 antag: antagonists of human MrgX1 receptor, primary screen, HEK293 cells, Fluo-4 calcium flux; Mas-related G-protein coupled receptor member X1 (Homo sapiens), Q96LB2; actives 1.3% (n = 310,000); BAM8-22 antagonism; active compounds read low; AID 588676, 2011; B-score at 10 µM;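 active means calcium-response B-score plate-corrected more than 3 library SD below zero, starting fluorescence within 5 deviations, no agonist response on first addition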;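 further: peak minus trough fluorescence over baseline after final BAM8-22 challenge near maximal dose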
MrgX1 ag: agonists of human MrgX1 receptor, primary screen, HEK293 cells, Fluo-4 calcium flux; Mas-related G-protein coupled receptor member X1 (Homo sapiens), Q96LB2; AID 588627, 2011; actives 0.44% (n = 310,000); Fluo-4 calcium fluorescence, agonist mode; active compounds read high; B-score at 10 µM;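 active means calcium response B-score plate-corrected fluorescence ratio at least 3 library SD, with starting fluorescence B-score inside 5 SD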
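System: HEK293 cells stably expressing human MrgX1 receptor; Dosing: test compound in the initial addition of three; Schedule: overnight plating, then 30 min 37 °C plus 30 min room-temperature dye loading; Detection: kinetic calcium dye fluorescence, Fluo-4 NW; Controls: per-plate positive and negative controls for Z′ factor.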
RGS4 activ val: reduced carbachol calcium response, RGS4-induced M3R cells, confirmation, RGS4 activator project, cell-based, HEK293 M3R/RGS4 inducible, calcium flux, duplicate | AID 602282, 2012 | inhibition, % at 10 µM | actives 89% (n = 1,100) | shares compounds with RGS4 act | carbachol calcium flux Fluo4;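 active means inhibition above 3 SD of the buffer control wells, cut at about 41% in these data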;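 further: signal is the integrated peak-minus-minimum Fluo4 fluorescence over baseline ratio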
M3R Ca counter: RGS4 activator counter-screen hit in non-induced cells; shares compounds with RGS4 act; HEK293 M3R non-induced RGS4, Fluo4 calcium flux; after carbachol challenge at its EC90; inhibition, % at 10 µM; actives 82% (n = 1,100);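 active means inhibition exceeding 3 SD of buffer-only control wells, cut at about 26% in these data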;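 further: percent drop in integrated peak-minus-baseline over baseline Fluo4 ratio after carbachol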
* hit, by the source's call; i = inactive; x = no result shown. In the library only some 3.5% were active in any assay of this set; here they are far more common.

SMILES	RGS4 inh	MrgX1 allo act	RGS4 act	MrgX1 antag	MrgX1 ag	others
COc1ccc(/C=N/N2C(=O)C3C4C=CC(CC4)C3C2=O)c(OC)c1 (stereo unspecified)	i	i	i	i	i
COc1cccc2cc(C(=O)n3ccc(C)n3)c(=O)oc12	i	i	i	i	i
CCOc1cccc(NC(=O)/C(C#N)=C\c2cn(CC(=O)O)c3ccccc23)c1	i	i	i	i	i
O=C(Nc1ccon1)Nc1ccccc1C(F)(F)F	i	i	i	i	i
O=C(Nc1ccc2c(c1)OCCO2)c1cccc2nc3ccccc3nc12	i	i	-9.3*	i	i	RGS4 activ val=86*;M3R Ca counter=52*
O=C(Nc1ccc(S(=O)(=O)N2CCCC2)cc1)c1ccc(CN2CCOCC2)cc1	i	i	i	i	i
Cc1ccc(OCCCn2ccnc2)c(Br)c1	i	i	i	i	i
Cc1c(C(=O)OCCN2CCCCC2)oc2ccccc12	i	i	-11*	i	i	RGS4 activ val=94*;M3R Ca counter=91*
COc1cc2nc(N(CCCN(C)C)C(=O)c3ccc(S(=O)(=O)N(C)C4CCCCC4)cc3)sc2cc1OC	i	i	i	i	i
Cc1sc2ncnc(N3CCC(C(=O)Nc4nc(-c5cccs5)cs4)CC3)c2c1C	i	i	i	i	i
O=C(C[n+]1cc(-c2ccc(Cl)c(Cl)c2)n2c1CCC2)N1c2ccccc2Sc2ccccc21	i	i	-11*	i	i	RGS4 activ val=93*;M3R Ca counter=95*
Cc1ccc(Sc2c(C#N)c(-c3ccccc3)nn2C)cc1	i	i	-8*	i	i	RGS4 activ val=74*;M3R Ca counter=36*
CSc1nc2ccc(NC(=O)C3CC(=O)N(Cc4ccccc4)C3)cc2s1 (stereo unspecified)	i	i	i	i	i
C=CCn1c(SCC(=O)c2cccs2)nc2sc(C)c(C)c2c1=O	i	i	-9.4*	i	i	RGS4 activ val=92*;M3R Ca counter=38*
CCOc1ccc(CN(C)c2nc(-c3cccnc3)nc3ccccc23)cc1OC	i	i	-9.2*	i	i	RGS4 activ val=76*;M3R Ca counter=43*
COc1cc(CN(C)Cc2ccccc2)cc(OC)c1O	i	i	i	i	i
COc1ccccc1N(C)C(=O)c1cc(S(=O)(=O)N2CCCC2)cn1C	i	i	i	i	i
Cc1ccc(CNC(=O)c2cc3c(C)nc4ccccc4c3o2)cc1	i	i	i	i	i
CSCC[C@H](NC(=O)OC(C)(C)C)C(=O)N/N=C/c1ccc2nccnc2c1	i	i	-12*	i	i	RGS4 activ val=0;M3R Ca counter=0
COc1ccc(Cc2nc3ccc(C(=O)N4C[C@@H](C)O[C@@H](C)C4)cc3o2)cc1OC	i	i	i	i	i
Cc1ccccc1N1CCN(CCCN2C(=O)CC(=C(c3ccccc3)c3ccccc3)C2=O)CC1	i	i	-8.4*	i	i	RGS4 activ val=90*;M3R Ca counter=43*
CCOc1cc(/C=C2\N=C(SC(C)C(N)=O)N(c3ccc(OC(F)F)cc3)C2=O)ccc1O (stereo unspecified)	i	11*	i	i	i
CC/C(=N\Nc1ccc([N+](=O)[O-])cc1)c1ccccc1	i	i	i	i	i
COc1ccc(N2CCOCC2)c(NC(=O)c2ccc3c(c2)OCO3)c1	i	i	i	i	i
COc1ccc(C2c3c(-c4ccccc4O)n[nH]c3C(=O)N2Cc2ccco2)cc1OC (stereo unspecified)	i	i	i	i	i
SMILES	RGS4 inh	MrgX1 allo act	RGS4 act	MrgX1 antag	MrgX1 ag	others
CCOC(=O)c1c(-c2ccccc2)csc1NC(=O)c1nn(CC)cc1Br	i	i	-7.6*	i	i	RGS4 activ val=80*;M3R Ca counter=0
O=C(Nc1ccc(O)cc1)c1ccc2c(c1)C(=O)N(N1C(=O)c3ccccc3C1=O)C2=O	i	i	i	-5.8*	i
O=C(NC(=S)N1CCN(c2nc(-c3ccccc3)cs2)CC1)c1cncc(Br)c1	i	i	i	i	i
CN1CCN(C2=Cc3cc(Cl)ccc3Sc3cc(F)ccc32)CC1	i	i	-8*	i	i	RGS4 activ val=92*;M3R Ca counter=91*
COc1ccc(C(=O)/C=C/c2ccc(OCc3ccccc3)cc2)cc1CSCC(=O)O	i	i	i	i	i
COc1ccc2cc(C(=O)NCCCN3CCCC3=O)[nH]c2c1	i	i	i	i	i
CNc1nc(-c2ccccc2)[n+](-c2ccc(C)cc2)s1	i	i	-14*	i	i	RGS4 activ val=97*;M3R Ca counter=93*
Cc1nc(N2CCN(c3ccccc3O)CC2)c2c(-c3ccccc3)csc2n1	i	i	-11*	i	i	RGS4 activ val=90*;M3R Ca counter=34*
S=C(NCCSCc1ccc(Cl)c(Cl)c1)Nc1ccccc1	i	i	-8.3*	i	i	RGS4 activ val=90*;M3R Ca counter=71*
COC(=O)c1cc2ccsc2n1Cc1cc(=O)n2ccccc2n1	i	i	-10*	i	i	RGS4 activ val=90*;M3R Ca counter=63*
CCCOc1ccc(NC(=O)C2CC(=O)N(C)C(=Nc3cccc(OC)c3)S2)cc1 (stereo unspecified)	i	i	i	i	i
O=C(COC(=O)[C@H](Cc1ccccc1)NC(=O)c1cccs1)NC1CC1	i	i	i	i	i
COc1cccc(-c2nn(-c3ccc(C)cc3)cc2C(=O)N2CCc3cc(OC)c(OC)cc3C2)c1	i	i	-9.2*	i	i	RGS4 activ val=45*;M3R Ca counter=0
OCCCNc1cc(-c2ccccc2)nc2cc(-c3ccc(F)cc3)nn12	i	i	-8.8*	i	i	RGS4 activ val=68*;M3R Ca counter=42*
OCC1(Cc2ccccc2)CCN(Cc2ccc(-c3ccco3)cc2)CC1	i	i	-10*	i	i	RGS4 activ val=90*;M3R Ca counter=52*
Cc1nccn1CC(O)Cn1c2ccccc2c2ccccc21 (stereo unspecified)	i	i	-7.7*	i	i	RGS4 activ val=86*;M3R Ca counter=29*
[2H]c1c([2H])c([2H])c(C(=O)c2sc(N3CCCCCC3)nc2-c2ccccc2)c([2H])c1[2H]	i	i	-8.3*	i	i	RGS4 activ val=92*;M3R Ca counter=61*
COc1ccc(OS(=O)(=O)c2c(C)noc2C)cc1	i	i	-9.3*	i	i	RGS4 activ val=84*;M3R Ca counter=41*
COc1cccc(C2SCC(=O)N2c2ccc(C)cc2)c1OC (stereo unspecified)	i	i	-8.9*	i	i	RGS4 activ val=92*;M3R Ca counter=86*
